Measurements: ChEMBL document CHEMBL2163267, “Novel N-linked aminopiperidine inhibitors of bacterial topoisomerase type II with reduced pK(a): antibacterial agents with an improved safety profile” (J Med Chem, 2012)
≈ marks a conversion by molar mass, not a printed value.

What was measured:
[1] = AUC in Wistar Han rat at 3 mg/kg, iv administered as bolus dose; type: ADME, organism-based; design: dose 3 mg/kg, route intravenous; settings: plasma
Outline: (§1)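 Single iv dose (3 mg/kg bolus, or 10 mg/kg infusion, per line). Rats in groups of three, bolus via cannulated jugular vein. Male beagle dogs (n = 3), iv as 15 min infusion, sampled 0 to 24 h. Serial whole-blood samples taken at time intervals. Plasma levels measured by LC-MS/MS. Parameters estimated by non-compartmental analysis.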

Staphylococcus aureus = assay: Antibacterial activity against methicillin-susceptible Staphylococcus aureus after 18 to 24 hrs by CLSI broth microdilution method; type: functional
Pseudomonas aeruginosa = assay: Antibacterial activity against Pseudomonas aeruginosa PAO1 after 18 to 24 hrs by CLSI broth microdilution method; type: functional
Escherichia coli = assay: Antibacterial activity against Escherichia coli W3110 after 18 to 24 hrs by CLSI broth microdilution method; type: functional
[2] = Volume of distribution in Beagle dog at 3 mg/kg, iv administered as bolus dose and 10 mg/kg, po; type: ADME, organism-based, Canis lupus familiaris; settings: in vivo
[3] = Clearance in Wistar Han rat at 3 mg/kg, iv administered as bolus dose and 10 mg/kg, po; type: ADME, organism-based; settings: in vivo; outline: as §1
[4] = Intrinsic clearance in Wistar Han rat hepatocytes measured per 10^6 cells; type: ADME, cell-based, Hepatocyte; settings: read-out: CLH
[5] = Fraction unbound in human plasma at 10 uM by equilibrium dialysis method; type: ADME, cell-free
Outline: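 Equilibrium dialysis. Compound at 10 μM in the plasma (donor) chamber against phosphate buffer, rotated at 37 °C for 16 h. Drug in the plasma and buffer samples quantified by LC-MS/MS after methanol protein precipitation with internal standard. Standard curve 10 nM to 10 μM.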

[6] = Octanol-phosphate buffer partition coefficient, log D of the compound at pH 7.4 by shake flask method; type: physicochemical
Outline: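 Shake-flask partition between n-octanol and 10 mM phosphate buffer at pH 7.4. Shaken 1 h at 1200 rpm to reach equilibrium. Phases analysed by LC/UV, with MS for mass confirmation.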

[7] = Dissociation constant, pKa of the compound by pH metric assay; type: physicochemical
Outline: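 pH-metric titration on an automated titrator, run in triplicate. Accuracy about 0.02 log units.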

Streptococcus pneumoniae = assay: Antibacterial activity against penicillin-susceptible Streptococcus pneumoniae D39 after 18 to 24 hrs by CLSI broth microdilution method; type: functional
[8] = Inhibition of Escherichia coli DNA topoisomerase 4 subunit ParC/DNA topoisomerase 4 subunit ParE ATPase activity after 24 hrs by malachite green staining-based colorimetric assay
[9] = Clearance in Beagle dog at 3 mg/kg, iv administered as bolus dose and 10 mg/kg, po; type: ADME, organism-based, Canis lupus familiaris; settings: in vivo
[10] = AUC in Beagle dog at 3 mg/kg, iv administered as bolus dose; type: ADME, organism-based, Canis lupus familiaris; design: dose 3 mg/kg, route intravenous; settings: plasma
[11] = Intrinsic clearance in Beagle dog hepatocytes measured per 10^6 cells; type: ADME, cell-based, Canis lupus familiaris, Hepatocyte; settings: read-out: CLH
[12] = Volume of distribution in Wistar Han rat at 3 mg/kg, iv administered as bolus dose and 10 mg/kg, po; type: ADME, organism-based; settings: in vivo; outline: as §1
[13] = target: T1, Voltage-gated inwardly rectifying potassium channel KCNH2 (Homo sapiens, UniProt Q12809); assay: Displacement of [3H]-astemizole from human ERG expressed in HEK293 cells after 60 mins by liquid scintillation counter; type: cell-based
T1 sequence (Q12809 whole entry): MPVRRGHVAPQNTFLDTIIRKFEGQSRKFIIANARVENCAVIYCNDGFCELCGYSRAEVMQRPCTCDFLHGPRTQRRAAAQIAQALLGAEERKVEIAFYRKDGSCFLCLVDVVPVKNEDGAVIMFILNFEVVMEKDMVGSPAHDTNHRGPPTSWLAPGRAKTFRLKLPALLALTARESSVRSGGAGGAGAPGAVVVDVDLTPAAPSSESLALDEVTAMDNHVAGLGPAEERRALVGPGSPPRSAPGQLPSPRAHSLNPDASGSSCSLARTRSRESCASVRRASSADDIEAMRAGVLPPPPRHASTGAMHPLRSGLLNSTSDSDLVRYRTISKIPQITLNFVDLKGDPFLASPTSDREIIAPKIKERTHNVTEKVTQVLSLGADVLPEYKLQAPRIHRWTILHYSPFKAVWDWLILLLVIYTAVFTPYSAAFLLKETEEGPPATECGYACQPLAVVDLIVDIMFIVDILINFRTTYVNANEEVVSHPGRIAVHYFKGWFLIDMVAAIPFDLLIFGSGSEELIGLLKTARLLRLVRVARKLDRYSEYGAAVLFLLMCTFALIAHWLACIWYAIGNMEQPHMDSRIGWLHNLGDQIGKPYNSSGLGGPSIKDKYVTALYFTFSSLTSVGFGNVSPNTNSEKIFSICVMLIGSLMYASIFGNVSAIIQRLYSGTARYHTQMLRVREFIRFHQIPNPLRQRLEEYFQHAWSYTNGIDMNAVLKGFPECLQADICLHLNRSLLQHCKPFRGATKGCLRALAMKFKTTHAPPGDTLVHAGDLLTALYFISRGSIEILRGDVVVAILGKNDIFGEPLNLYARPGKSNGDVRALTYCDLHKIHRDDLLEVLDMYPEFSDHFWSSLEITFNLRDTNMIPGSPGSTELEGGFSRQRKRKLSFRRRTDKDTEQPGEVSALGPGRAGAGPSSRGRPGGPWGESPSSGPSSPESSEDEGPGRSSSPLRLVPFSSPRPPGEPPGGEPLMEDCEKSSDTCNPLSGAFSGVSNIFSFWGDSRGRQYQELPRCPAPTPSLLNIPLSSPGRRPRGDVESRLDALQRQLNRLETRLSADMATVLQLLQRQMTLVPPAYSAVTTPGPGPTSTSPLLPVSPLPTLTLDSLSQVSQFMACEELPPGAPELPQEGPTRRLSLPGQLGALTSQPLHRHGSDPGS

[14] = target: T1, Voltage-gated inwardly rectifying potassium channel KCNH2; assay: Inhibition of human ERG by Ionworks assay
[15] = Half life in Beagle dog at 3 mg/kg, iv administered as bolus dose and 10 mg/kg, po; type: ADME, organism-based, Canis lupus familiaris; settings: in vivo
[16] = Half life in Wistar Han rat at 3 mg/kg, iv administered as bolus dose and 10 mg/kg, po; type: ADME, organism-based; settings: in vivo; outline: as §1
[17] = Oral bioavailability in Beagle dog at 10 mg/kg; type: ADME, organism-based, Canis lupus familiaris; settings: in vivo
Outline: (§2)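 Bioavailability from a 10 mg/kg oral dose, by gavage in rats (groups of three) or orally in male beagle dogs (n = 3). Plasma sampled serially over time (dogs 0 to 24 h). Levels measured by LC-MS/MS and referenced to iv dosing. Parameters from non-compartmental analysis.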

Cavia porcellus = assay: Cardiotoxicity in iv dosed guinea pig assessed as MAPD90 prolongation at 16 uM free plasma concentration; type: toxicity, organism-based; settings: in vivo
Outline: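 Male guinea pigs anaesthetized with Nembutal, tracheotomized and mechanically ventilated. Compound given iv in two 17 min infusion periods with cardiac pacing. Monophasic action potential recorded continuously and MAPD90 taken. Blood drawn at each dose level for plasma concentration. Vehicle controls run in separate cohorts; n = 6.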

[18] = Oral bioavailability in Wistar Han rat at 10 mg/kg; type: ADME, organism-based; settings: in vivo; outline: as §2
[19] = AUC in Wistar Han rat at 10 mg/kg, iv administered as infusion; type: ADME, organism-based; design: dose 10 mg/kg, route intravenous; settings: plasma; outline: as §1
Rattus norvegicus = assay: Volume of distribution in Wistar Han rat at 10 mg/kg, iv administered as infusion and po; type: ADME, organism-based; design: dose 10 mg/kg, route oral; settings: in vivo; outline: as §1
[20] = Half life in Beagle dog at 10 mg/kg, iv administered as infusion and po; type: ADME, organism-based, Canis lupus familiaris; design: dose 10 mg/kg, route oral; settings: in vivo
Canis familiaris = assay: Volume of distribution in Beagle dog at 10 mg/kg, iv administered as infusion and po; type: ADME, organism-based, Canis lupus familiaris; design: dose 10 mg/kg, route oral; settings: in vivo; outline: as §1
[21] = AUC in Beagle dog at 10 mg/kg, iv administered as infusion; type: ADME, organism-based, Canis lupus familiaris; design: dose 10 mg/kg, route intravenous; settings: plasma; outline: as §1
[22] = Intrinsic clearance in human hepatocytes measured per 10^6 cells; type: ADME, cell-based, Hepatocyte; settings: read-out: CLH

| MIC (Staphylococcus aureus) [µg/mL] | MIC (Pseudomonas aeruginosa) [µg/mL] | MIC (Escherichia coli) [µg/mL] | hepatocyte CLint [4] [µL/min/1e6 cells] | fraction unbound at 10 µM [5] | logD [6] | pKa [7] | MIC (Streptococcus pneumoniae) [µg/mL] | IC50 [8] [nM] | hepatocyte CLint [11] [µL/min/1e6 cells] | SMILES | AUC [1] [ng·h/mL] | Vd [2] [L/kg] | clearance [3] [mL/min/kg] | clearance [9] [mL/min/kg] | AUC [10] [ng·h/mL] | Vd [12] [L/kg] | other results |
| --- | --- | --- | --- | --- | --- | --- | --- | --- | --- | --- | --- | --- | --- | --- | --- | --- | --- |
| 0.03 (≈ 0.0646 µM) | 1 (≈ 2.15 µM) | 0.13 (≈ 0.28 µM) | 26 | 0.26 | 0.6 | 8.42 | 0.08 (≈ 0.172 µM) | 2.2 | < 1 | COc1ccc2ncc(=O)n(CCN3CCC(NCc4ccc5c(n4)NC(=O)CO5)CC3)c2c1 | 190 | 2 | 252 | 8.5 | 6800 | 23 |  |
| 0.06 (≈ 0.126 µM) | 8 (≈ 16.8 µM) | 1 (≈ 2.1 µM) | 14 | 0.2 | 0.66 | 7.28 | 0.25 (≈ 0.525 µM) | 11 | 8.6 | N#Cc1ccc2ccc(=O)n(CCN3CC[C@@H](NCc4ccc5c(n4)NC(=O)CO5)[C@@H](F)C3)c2c1 |  |  |  |  |  |  | AUC [19]: 2500 ng·h/mL; Vd (Rattus norvegicus): 3 L/kg; half-life [20]: 5.4 h; Vd (Canis familiaris): 1.7 L/kg; AUC [21]: 25000 ng·h/mL; hepatocyte CLint [22]: 2 µL/min/1e6 cells |

| SMILES | MIC (Staphylococcus aureus) [µg/mL] | MIC (Pseudomonas aeruginosa) [µg/mL] | MIC (Escherichia coli) [µg/mL] | hepatocyte CLint [4] [µL/min/1e6 cells] | fraction unbound at 10 µM [5] | logD [6] | pKa [7] | MIC (Streptococcus pneumoniae) [µg/mL] | IC50 [8] [nM] | hepatocyte CLint [11] [µL/min/1e6 cells] | AUC [1] [ng·h/mL] | Vd [2] [L/kg] | clearance [3] [mL/min/kg] | clearance [9] [mL/min/kg] | AUC [10] [ng·h/mL] | Vd [12] [L/kg] | other results |
| --- | --- | --- | --- | --- | --- | --- | --- | --- | --- | --- | --- | --- | --- | --- | --- | --- | --- |
| N#Cc1ccc2ccc(=O)n(CCN3CCC(NCc4cc5c(cn4)OCCO5)CC3)c2c1 | 0.03 (≈ 0.0673 µM) | > 8 | 0.5 (≈ 1.12 µM) | 42 | 0.28 | 0.68 | 8.27 | 0.08 (≈ 0.18 µM) | 3.2 | 1.8 | 370 | 8 | 127 | 18 | 2600 | 21 | IC50 [13]: 39000 nM; IC50 [14]: 44000 nM; half-life [15]: 8.4 h; half-life [16]: 3 h; bioavailability [17]: 72%; Activity (Cavia porcellus): > 10%; bioavailability [18]: 31% |
